Reference: ChEMBL document CHEMBL5705901, “Exploiting selective BCL-2 family inhibitors to dissect cell survival dependencies and define improved strategies for cancer therapy” (Sci Transl Med, 2015)
Calls of active or inactive are those of the source. The calls are words filed in the database; no cut-off is given here.

Tests used:
[1] = system: EBC-1; experiment: Synergistic antitumor activity against human EBC-1 cells xenografted in po dosed SCID-bg mouse assessed as tumor growth delay in presence of docetaxel relative to control; format: functional
Method in brief: (§1)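 Xenografts dosed with oral inhibitor plus intravenous docetaxel. TGImax = 100(1 − Tv/Cv), from mean treated and control tumor volumes; TGD = 100(T/C − 1), from median times to reach 1 cm3. Group size 5 mice (NCI-H747, A549-FP3, EBC-1, OVCAR-5), 8 (NCI-H358), 10 (NCI-H1650).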

[2] = system: NCI-H358; experiment: Synergistic antitumor activity against human NCI-H358 cells xenografted in po dosed SCID mouse assessed as maximum tumor growth inhibition in presence of docetaxel relative to control; format: functional; method in brief: as §1
[3] = system: MDA-MB-231; experiment: Synergistic antitumor activity against LC3 positive human MDA-MB-231 cells xenografted in SCID mouse assessed as tumor growth delay at 25 mg/kg, po coadministered with docetaxel once daily for 14 days relative to control; format: functional; details: time 14 day
Method in brief: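 MDA-MB-231 LC3 metastatic breast cancer xenograft, 10 mice per group, with a vehicle control. Dosing: oral agent 25 mg/kg daily for 14 days; docetaxel 7.5 mg/kg iv once; combination gives both regimens. Mean tumor volumes tracked. TGImax = 100(1 − Tv/Cv) from mean treated vs control volumes. TGD = 100(T/C − 1) from median times to reach 1 cm3.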

[4] = Toxicity in Sprague-Dawley rat assessed as inhibition of granulopoiesis by measuring reduction in neutrophil count at 7 mg/kg, po administered daily for 5 days measured on day 6 in presence of docetaxel by microscopic analysis relative to control; format: organism-based; details: in vivo, 144 h, time 6 day
Method in brief: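 Male Sprague-Dawley rats, n = 10 per group: docetaxel 5 mg/kg i.v. once, or oral inhibitor daily for 5 days (30, 50 or 7 mg/kg depending on agent), alone or combined with docetaxel, against vehicles. Total neutrophil and platelet counts in blood collected on day 6; Tukey-Kramer test versus vehicle.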

[5] = Toxicity in po dosed SCID mouse assessed as body weight loss relative to control; format: organism-based; details: in vivo
[6] = Toxicity in po dosed SCID mouse assessed as body weight loss in presence of docetaxel relative to control; format: organism-based; details: in vivo
[7] = system: NCI-H1650; experiment: Synergistic antitumor activity against human NCI-H1650 cells xenografted in SCID-bg mouse assessed as maximum tumor growth inhibition at 25 mg/kg, po coadministered with docetaxel once daily for 14 days relative to control; format: functional; details: NCI-H1650, 336 h, time 14 day, read-out: TGI; method in brief: as §1
[8] = system: EBC-1; experiment: Antitumor activity against human EBC-1 cells xenografted in po dosed SCID-bg mouse assessed as tumor growth delay relative to control; format: functional
[9] = system: OVCAR-5; experiment: Synergistic antitumor activity against human OVCAR-5 cells xenografted in po dosed SCID mouse assessed as tumor growth delay in presence of docetaxel relative to control; format: functional; method in brief: as §1
[10] = system: OVCAR-4; experiment: Antagonistic antiproliferative activity against human OVCAR-4 cells assessed as reduction in cell viability by measuring bliss sum score incubated for 72 hrs in presence of docetaxel by CellTiter-Glo cell vaibility assay; format: functional
[11] = system: NCI-H146; experiment: Induction of apoptosis in Bcl-xl dependent human NCI-H146 cells assessed as cytochrome C release from mitochondria at 0.1 to 1000 nM incubated for 4 hrs by immunoblot analysis; format: functional, cell-based; details: dose 0.1-1000 nM
Method in brief: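 NCI-H146 cells were treated for 4 h with increasing concentrations. Mitochondrial and cytosolic fractions were separated, and cytochrome c in each was determined by immunoblotting.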

[12] = system: LXFL 529; experiment: Synergistic antiproliferative activity against human LXFL 529 cells assessed as reduction in cell viability by measuring bliss sum score incubated for 72 hrs in presence of docetaxel by CellTiter-Glo cell vaibility assay; format: functional
[13] = system: SW1573; experiment: Synergistic antiproliferative activity against human SW1573 cells assessed as reduction in cell viability by measuring bliss sum score incubated for 72 hrs in presence of docetaxel by CellTiter-Glo cell vaibility assay; format: functional
[14] = system: SK-MES-1; experiment: Synergistic antiproliferative activity against human SK-MES-1 cells assessed as reduction in cell viability by measuring bliss sum score incubated for 72 hrs in presence of docetaxel by CellTiter-Glo cell vaibility assay; format: functional
[15] = system: NCI-H838; experiment: Synergistic antiproliferative activity against human NCI-H838 cells assessed as reduction in cell viability by measuring bliss sum score incubated for 72 hrs in presence of docetaxel by CellTiter-Glo cell vaibility assay; format: functional
[16] = system: NCI-H661; experiment: Synergistic antiproliferative activity against human NCI-H661 cells assessed as reduction in cell viability by measuring bliss sum score incubated for 72 hrs in presence of docetaxel by CellTiter-Glo cell vaibility assay; format: functional
[17] = system: NCI-H146; experiment: Induction of apoptosis in Bcl-xl dependent human NCI-H146 cells assessed as accumulation of caspase-dependent sub G0-G1 DNA content upto 5000 nM incubated for 24 hrs by fluorescence-activated cell sorting analysis; format: functional, cell-based
Method in brief: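 NCI-H146 cells were preincubated for 1 h with or without the caspase inhibitor Z-VAD-fmk (75 μM). They were then exposed to increasing concentrations for 24 h. Sub-G0-G1 DNA content was measured by fluorescence-activated cell sorting.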

[18] = system: NCI-H522; experiment: Synergistic antiproliferative activity against human NCI-H522 cells assessed as reduction in cell viability by measuring bliss sum score incubated for 72 hrs in presence of docetaxel by CellTiter-Glo cell vaibility assay; format: functional
[19] = system: MDA-MB-231; experiment: Synergistic antiproliferative activity against LC3 positive human MDA-MB-231 cells assessed as reduction in cell viability by measuring bliss sum score incubated for 72 hrs in presence of docetaxel by CellTiter-Glo cell vaibility assay; format: functional
[20] = system: MDA-MB-231; experiment: Synergistic antiproliferative activity against human MDA-MB-231 cells assessed as reduction in cell viability by measuring bliss sum score incubated for 72 hrs in presence of docetaxel by CellTiter-Glo cell vaibility assay; format: functional
[21] = system: MCF7; experiment: Synergistic antiproliferative activity against human MCF7 cells expressing luciferase assessed as reduction in cell viability by measuring bliss sum score incubated for 72 hrs in presence of docetaxel by CellTiter-Glo cell vaibility assay; format: functional
[22] = system: HCC38; experiment: Synergistic antiproliferative activity against human HCC38 cells assessed as reduction in cell viability by measuring bliss sum score incubated for 72 hrs in presence of docetaxel by CellTiter-Glo cell vaibility assay; format: functional
[23] = system: MX1; experiment: Induction of apoptosis in human MX1 cells assessed as accumulation of cells with sub-G0-G1 DNA content at 1 uM incubated for 48 hrs in presence of docetaxel by flow cytometric analysis; format: functional, cell-based
[24] = system: ZR-75-1; experiment: Induction of apoptosis in human ZR-75-1 cells assessed as accumulation of cells with sub-G0-G1 DNA content at 1 uM incubated for 48 hrs in presence of docetaxel by flow cytometric analysis; format: functional, cell-based
[25] = system: MDA-MB-468; experiment: Induction of apoptosis in human MDA-MB-468 cells assessed as accumulation of cells with sub-G0-G1 DNA content at 1 uM incubated for 48 hrs in presence of docetaxel by flow cytometric analysis; format: functional, cell-based
[26] = system: T47D; experiment: Induction of apoptosis in human T47D cells assessed as accumulation of cells with sub-G0-G1 DNA content at 1 uM incubated for 48 hrs in presence of docetaxel by flow cytometric analysis; format: functional, cell-based

## Cc1c(-c2ccc(N3CCc4cccc(C(=O)Nc5nc6ccccc6s5)c4C3)nc2C(=O)O)cnn1CC12CC3CC(CC(C3)C1)C2
[1]
  Activity: 94%
[2]
  TGI: 91%
[3]
  Activity: 141%
[4]
  Activity: Toxic
[5]
  Activity: < 9%
[6]
  Activity: < 9%
[7]
  inhibition in vivo at 25 mg/kg: 98%
[8]
  Activity: 22%
[9]
  Activity: 85%

## CN(C)CC#Cc1ccc(OCCCc2sc(N3CCc4cccc(C(=O)Nc5nc6ccccc6s5)c4C3)nc2C(=O)O)c(F)c1 [A-1155463]
[10]
  Activity_index: -129
[11]
  Activity: Active
[12]
  Activity_index: 734
[13]
  Activity_index: 461
[14]
  Activity_index: 152
[15]
  Activity_index: 128
[16]
  Activity_index: 94
[17]
  Activity: Active
[18]
  Activity_index: 242
[19]
  Activity_index: 305
[20]
  Activity_index: 277
[21]
  Activity_index: 63
[22]
  Activity_index: 42

## CC1(C)CCC(c2ccc(Cl)cc2)=C(CN2CCN(c3ccc(C(=O)NS(=O)(=O)c4ccc(N[C@H](CCN5CCOCC5)CSc5ccccc5)c(S(=O)(=O)C(F)(F)F)c4)cc3)CC2)C1 [NAVITOCLAX]
[23]
  Activity: Active
[24]
  Activity: Active
[25]
  Activity: Active
[26]
  Activity: Active
